# Shown are actives, neighbours in structure and some others; about 1.5% of the full set was active somewhere.
# PKD1 inh = inhibitors of human PKD1 kinase, biochemical, fluorescence polarization; hit rate 0.056% among 200,000; Serine/threonine-protein kinase D1 (Homo sapiens), Q15139; AID 797, 2007; PKD1 kinase fluorescence polarization assay; inhibition, % (concentration not given with the values); in the data active = inhibition above about 50%
# Target sequence (Q15139 whole entry, looked up): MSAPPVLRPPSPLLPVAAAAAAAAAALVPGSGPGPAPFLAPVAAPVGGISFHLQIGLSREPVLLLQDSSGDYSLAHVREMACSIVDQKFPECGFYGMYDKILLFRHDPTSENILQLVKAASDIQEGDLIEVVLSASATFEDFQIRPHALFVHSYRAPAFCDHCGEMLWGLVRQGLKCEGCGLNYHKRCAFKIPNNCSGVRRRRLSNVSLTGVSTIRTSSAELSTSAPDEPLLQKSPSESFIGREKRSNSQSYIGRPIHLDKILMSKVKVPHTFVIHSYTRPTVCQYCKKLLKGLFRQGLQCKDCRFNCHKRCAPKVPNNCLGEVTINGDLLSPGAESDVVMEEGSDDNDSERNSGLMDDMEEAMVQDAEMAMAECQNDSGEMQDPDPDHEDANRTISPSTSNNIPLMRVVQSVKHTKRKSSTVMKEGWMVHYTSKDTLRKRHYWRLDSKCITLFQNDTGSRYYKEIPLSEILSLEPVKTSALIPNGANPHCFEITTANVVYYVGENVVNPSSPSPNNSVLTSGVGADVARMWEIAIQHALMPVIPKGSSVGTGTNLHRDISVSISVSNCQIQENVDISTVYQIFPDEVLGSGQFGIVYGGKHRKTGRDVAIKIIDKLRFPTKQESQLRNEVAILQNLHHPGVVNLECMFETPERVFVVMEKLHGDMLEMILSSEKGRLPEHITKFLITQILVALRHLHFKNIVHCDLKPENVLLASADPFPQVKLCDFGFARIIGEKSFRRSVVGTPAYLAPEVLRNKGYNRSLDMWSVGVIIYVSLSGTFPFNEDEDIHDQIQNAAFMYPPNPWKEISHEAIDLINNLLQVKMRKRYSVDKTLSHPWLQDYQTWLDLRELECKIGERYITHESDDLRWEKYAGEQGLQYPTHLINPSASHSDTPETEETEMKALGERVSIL
# PP1 inh = PP1-alpha phosphatase inhibitors, primary screen, counter-screen for PP5 inhibitor project, biochemical, fluorescence, OMFP substrate, single point; hit rate 0.9% among 320,000; AID 2235, 2010; Serine/threonine-protein phosphatase PP1-alpha catalytic subunit (Homo sapiens), P62136; inhibition, % at 6.7 µM; purified PP1alpha;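 active = inhibition above the mean inhibition of all tested compounds plus 3 SD, computed separately for each screening campaign, cut at about 15% in these data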
# PP5 primary = PP5 phosphatase inhibitors, primary screen, biochemical, fluorescence. Serine/threonine-protein phosphatase 5 (Homo sapiens), P53041. inhibition, % at 6.7 µM. purified PP5c, OMFP substrate fluorescence. hit rate 0.18% among 320,000. AID 1987, 2009;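 active = inhibition above the campaign's mean inhibition across all tested compounds plus 3 SD, cut at about 9.5% in these data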;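 note: 0% = DMSO only and 100% = 100 µM cantharidin control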
# Hsp70 activator = Hsp70 transcriptional activators, primary screen, cell-based, HeLa, Hsp70 promoter luciferase, luminescence, 10 µM. HeLa Hsp70 promoter luciferase reporter; scaled: vehicle 0, proteasome-inhibitor control 100%. activation, % at 10 µM. hit rate 0.04% among 200,000;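 active = activation above the mean across all tested compounds plus 3 SD, cutoff set per campaign, cut at about 5.5% in these data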;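 note: 100% = MG132 at 30 µM as the positive control and 0% = DMSO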
# p97 inhibitor = inhibitors of human p97 ATPase, primary screen, biochemical; Transitional endoplasmic reticulum ATPase (Homo sapiens), P55072; inhibition, % at 8 µM; hit rate 0.42% among 220,000; recombinant p97 ATPase, Kinase-Glo ATP luminescence, 3 h; AID 1481, 2009; in the data active = inhibition above about 15%;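 note: 0% = DMSO vehicle and 100% = wells lacking enzyme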
# RBBP9 inh = human RBBP9 inhibitors, primary screen, biochemical, fluorescence polarization, FP-Rh probe, HTS; Serine hydrolase RBBP9 (Homo sapiens), O75884; recombinant RBBP9; inhibition, % at 7.94 µM; hit rate 0.2% among 220,000; AID 1515, 2009;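 active = inhibition above the campaign mean of all tested compounds plus 3 SD, cut at about 14% in these data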;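 note: plate controls were DMSO wells with RBBP9 for no effect and wells lacking RBBP9 protein for full effect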
#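 System: RBBP9 protein | Quantity: 2.5 µM RBBP9 dispensing solution, before mixing | Reagent: FP-Rh probe, 375 nM dispensing solution | Timing: Enzyme-compound preincubation 30 min, then probe labeling 45 min, 25 °C | Measured by: Fluorescence polarization | Read-out: % inhibition | Replication: One well per compound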
# PP1 confirm = PP1 phosphatase inhibitors, confirmation, biochemical, fluorescence, OMFP substrate, triplicate. AID 2358, 2010. hit rate 52% among 1,900. shares compounds with PP1 inh. purified PP1alpha. inhibition, % at 6.7 µM;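 active = mean PP1 inhibition above a set limit taken from the earlier primary screen, cut at about 15% in these data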
# PP5 counter = PP5 phosphatase inhibition by PP1 hits, confirmation, counter-screen for PP1 inhibitor project, biochemical, fluorescence, triplicate; purified PP5c, OMFP fluorescence; inhibition, % at 6.7 µM; shares compounds with PP1 inh; AID 2360, 2010; hit rate 4% among 1,900;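 active = mean PP5 inhibition over triplicate wells above about 9.5% taken from the earlier PP1 screen, limit read from the data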
# Active calls of the source: *; x = no result shown.
SMILES,PKD1 inh,PP1 inh,PP5 primary,Hsp70 activator,p97 inhibitor,RBBP9 inh,PP1 confirm,PP5 counter
O=C(O)C1C2CCC(O2)C1C(=O)Nc1ccc(O)cc1 (stereo unspecified),-9.7,26.7*,43.3*,-0.1,4.0,-6.2,5.4,18.3*
NC(=O)[C@H]1CC2(CC(c3cccc(NC(=O)CC(c4ccccc4)c4ccccc4)c3)=NO2)CN1C(=O)CC(c1ccccc1)c1ccccc1 (stereo partly specified),x,21.9*,4.6,x,x,x,28.7*,11.8*
O=C(CSc1nnc(SCc2ccc(Cl)cc2)s1)N/N=C/c1c[nH]c2ccccc12,-6.7,25.1*,2.1,0.3,6.4,0.5,31.6*,0.7
Cc1ccccc1-n1nc2c(c1NC(=O)COc1ccc(Cl)cc1)CS(=O)C2 (stereo unspecified),-1.6,-0.7,1.2,-0.3,-5.6,-4.8,x,x
COc1cc(/C=N/Nc2nnc3c(n2)[nH]c2ccccc23)ccc1O,-8.7,8.6,-0.5,-0.4,6.0,-0.5,x,x
O=C1CC(=O)N(Cc2ccco2)C(=O)N1,-5.6,58.0*,2.3,-0.1,7.6,0.9,0.9,1.2
COc1ccc(S(=O)(=O)N2CCCC2CNC(=O)C(=O)NCc2ccccc2)cc1 (stereo unspecified),x,32.8*,-0.9,x,x,x,-4.7,-5.0
O=C(O)C1C2CCC(O2)C1C(=O)Nc1ccccc1Br (stereo unspecified),x,68.4*,68.4*,x,x,x,25.1*,32.5*
Cc1ccc(S(=O)(=O)CCC(=O)OCC(=O)c2ccc(F)cc2)cc1,x,31.4*,0.3,x,x,x,0.7,-0.5
CC(=O)Nc1ccc2c(c1)nc1n2CCN(C2CCCCC2)C1,-0.4,x,x,-0.1,2.5,-8.6,x,x
Oc1c(C(Nc2ccccn2)c2cccnc2)cc(Cl)c2cccnc12 (stereo unspecified),-5.8,21.8*,2.6,-0.3,8.4,0.7,18.9*,-3.2
CCc1ccc(-c2csc(NC(=O)C3=COCCO3)n2)cc1,x,-0.3,1.6,x,x,x,x,x
CC(C)c1c(C#N)c(N)nc(SCC(=O)c2cc3ccccc3oc2=O)c1C#N,-9.1,5.3,2.9,-0.3,3.7,2.4,x,x
COc1cc(F)ccc1S(=O)(=O)N1CCN(c2ccccc2)CC1,x,-71.3,0.1,x,x,x,-1.6,-4.2
Cc1ccn2c(c1)nc(=O)c1cc(S(=O)(=O)N3CCOCC3)ccc12,x,-2.9,1.5,x,x,x,x,x
C/C(=N\NC(=O)COc1ccc(C)cc1[N+](=O)[O-])c1cccs1,-6.1,-2.7,-2.5,0.0,4.5,-12.0,x,x
O=C(C[n+]1cc(-c2ccc(Cl)cc2)n2c1CCC2)Nc1nc(-c2ccc(F)cc2)cs1,x,21.2*,3.7,x,9.8,3.4,-8.1,1.4
Nc1c(C(=O)NC2CC2)sc2nc3c(c(-c4ccco4)c12)CC/C3=C/c1ccco1,-2.2,54.0*,1.5,-0.3,28.4*,0.8,21.0*,5.4
O=C(O)c1ccc(Oc2c(C(F)(F)F)oc3cc(O)ccc3c2=O)cc1,-5.8,-4.3,0.8,-0.3,9.0,-8.1,x,x
N=C1C(c2nc3ccccc3s2)=C(O)CN1NC(=O)c1ccccc1[N+](=O)[O-],-6.2,21.4*,3.3,-0.3,4.0,-9.1,25.3*,3.8
CCCCC(=O)NC(c1ccccc1)c1ccc2cccnc2c1O (stereo unspecified),x,21.3*,1.8,x,x,x,12.9,-5.2
COc1cnc(-c2ccccn2)nc1Sc1ccc(C)cc1,-6.1,47.5*,6.4,-0.3,4.4,-3.1,50.6*,-1.6
COc1ccccc1Sc1nc(-c2ccccn2)ncc1OC,-11.7,43.9*,3.5,0.0,-7.3,-8.6,45.8*,-6.0
COC(=O)CCC(=O)OC1(C)C(=O)C2=CN(Cc3ccc(OC)cc3)C(c3ccc(OC)cc3)=CC2=C(Br)C1=O (stereo unspecified),x,9.2,3.9,x,x,x,x,x
CCOC(=O)c1c(C)[nH]c(C(=O)OC/C(O)=C(\C#N)c2nc3ccccc3[nH]2)c1C,-11.4,19.7*,0.4,0.1,-4.2,-6.5,9.7,1.4
SMILES,PKD1 inh,PP1 inh,PP5 primary,Hsp70 activator,p97 inhibitor,RBBP9 inh,PP1 confirm,PP5 counter
CC(C)CCNC(=O)C1CCC(=O)N1CCc1ccccc1 (stereo unspecified),x,0.1,-3.2,x,x,x,x,x
Cc1ccc(SCC(=O)Nc2ccc(S(N)(=O)=O)cc2)cc1,-3.6,3.1,2.2,0.2,0.1,-10.2,x,x
CCCc1nc(C(C)(C)O)c(C(=O)O)n1Cc1ccc(-c2ccccc2-c2nn[nH]n2)cc1,x,2.6,-0.2,0.3,3.5,-3.7,x,x
O=C(NC1CCCCC1)c1nn2c(C(F)(F)F)cc(-c3ccco3)nc2c1Br,-3.1,3.0,-0.4,0.0,0.6,-5.5,x,x
COc1ccc(C(=O)CN2C(=O)NC3(CCCc4ccccc43)C2=O)c(OC)c1 (stereo unspecified),x,-1.8,1.6,x,x,x,x,x
CCCN(CC(=O)Nc1ccccc1OC)C(=O)CSc1nc(C)cc(C)n1,x,-1.2,-0.1,x,x,x,x,x
COc1cc(/C=C(\C#N)C(=O)Nc2cccc(C(=O)O)c2)ccc1OCc1ccc(Cl)cc1,x,31.4*,4.0,x,x,x,24.2*,1.7
Cc1nc(S/C(=C\c2ccc(OCc3ccccc3Cl)cc2)C(=O)O)n[nH]1,8.9,3.3,1.1,0.2,4.7,-0.9,x,x
N#CC1=C2Sc3ccccc3N2CCCC1=O,3.3,56.0*,-0.7,0.1,-3.8,-0.9,-3.1,-4.0
O=C(Oc1ccc(-c2cnc3ccccc3n2)cc1)c1cccc([N+](=O)[O-])c1,-3.1,0.7,2.5,0.1,1.9,-6.2,x,x
CN1CCN(C(c2ccc(C(F)(F)F)cc2)c2ccc3cccnc3c2O)CC1 (stereo unspecified),x,13.6,3.2,x,x,x,x,x
CC(=O)c1cccc(N(CC(=O)Nc2ccccc2C(=O)N2CCCC2)S(C)(=O)=O)c1,x,-2.5,1.3,x,x,x,x,x

# Bioassay records: PubChem, several laboratories
